# The list is not random: actives were taken first. Their share in the collection is about 1.1%.
# Tb hexokinase – blocks Trypanosoma brucei hexokinase 1 activity | recombinant TbHK1, G6PDH-coupled NADH A340 | inhibition, % at 10 µM | hit rate 0.11% among 220,000 | AID 1430;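 active = inhibition of 50% or more in the single-dose primary screen; inactive = inhibition below 50%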
# Diaphorase act – activates diaphorase or chemically reduces, flagging diaphorase assay artifacts; Diaphorase/resazurin coupled assay, resorufin fluorescence, 16 min; stronger effect = higher value; 1 = vehicle wells, 0 = NADH-free wells; hit rate 0.005% among 190,000; activation factor at 20 µM;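 active = diaphorase activity raised at least twofold by the compound at 20 µM; inactive = activation factor below 2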
#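 Material: Clostridium kluyveri diaphorase, purified enzyme; Quantity: enzyme 0.07 U/mL final; Medium: HEPES pH 7.4 buffer with MgCl2 and Tween 20; Dosing: single compound dose of 20 µM, 1% DMSO final; Schedule: 16 min reaction at room temperature; Measured by: red resorufin fluorescence at 544/590 nm excitation/emission.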
# PMI activator – phosphomannose isomerase (human) activation; hit rate 0.005% among 190,000; AID 1214; activation factor at 20 µM; purified human PMI, coupled resazurin fluorescence, 20 min; stronger effect = higher value; 1 = vehicle control, 0 substrate-free wells; P34949;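 active = activation factor of 2 or more at 20 µM, relative to plate controls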
# Target sequence (P34949 whole entry, looked up): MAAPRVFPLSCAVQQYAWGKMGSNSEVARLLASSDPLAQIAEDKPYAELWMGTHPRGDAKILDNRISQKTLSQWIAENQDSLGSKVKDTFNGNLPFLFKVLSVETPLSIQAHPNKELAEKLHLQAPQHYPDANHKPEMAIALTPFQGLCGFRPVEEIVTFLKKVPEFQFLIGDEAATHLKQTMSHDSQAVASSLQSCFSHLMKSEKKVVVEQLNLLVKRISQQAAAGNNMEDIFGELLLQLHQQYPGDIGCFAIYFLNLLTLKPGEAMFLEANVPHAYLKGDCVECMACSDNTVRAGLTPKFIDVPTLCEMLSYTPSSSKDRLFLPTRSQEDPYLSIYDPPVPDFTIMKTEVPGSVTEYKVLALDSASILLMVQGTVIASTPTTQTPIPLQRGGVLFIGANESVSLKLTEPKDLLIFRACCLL
# PMI act satM6P – increases human PMI activity with near-saturating mannose 6-phosphate; coupled PMI enzyme assay, resazurin fluorescence, 20 min; stronger effect = higher value; 1 = untreated enzyme, 0 = substrate-free blank; hit rate 0.34% among 190,000; AID 1216; P34949; activation factor at 20 µM;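 active = activation factor of 2 or more at 20 µM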
#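 test system = human PMI in coupled enzyme assay | medium = HEPES-buffered pH 7.4 with magnesium and detergent | also added = 1.0 mM mannose-6-phosphate substrate with 0.22 mM NADP+ | compound = 20 µM single dose | times = 20 min incubation at room temperature | measured by = resorufin fluorescence (Ex 544/Em 590 nm) from resazurin via diaphorase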
# G6PDH CS – L. mesenteroides G6PDH inhibition counter-screen; AID 1020; inhibition, % at 5 µM; hit rate 0.12% among 200,000; Purified L. mesenteroides G6PDH, diaphorase/resazurin coupled fluorescence, 45 min; in the data active = inhibition above about 50%
# Diaph inh CS – inhibits diaphorase or chemically oxidizes, flagging diaphorase assay artifacts; inhibition, % at 20 µM; hit rate 0.69% among 190,000; diaphorase resazurin-to-resorufin fluorescence, NADH, 16 min; bacterial (C. kluyveri) enzyme, not human;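 active = primary screen inhibition at 20 µM above a set limit, cut at about 50% in these data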;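 note: plate controls were DMSO with full reaction for no effect and wells lacking NADH for full effect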
#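 Test system: Clostridium kluyveri diaphorase enzyme / Quantity: diaphorase at 0.14 U/mL in enzyme working solution / Incubation: 16-min room-temperature incubation before reading / Benchmarks: NADH-free wells as positive control, DMSO-only neutral wells / Signal: resorufin fluorescence 544/590 nm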
# Active calls of the source: *; / = not tested or not shown.
SMILES,Tb hexokinase,Diaphorase act,PMI activator,PMI act satM6P,G6PDH CS,Diaph inh CS
Nc1cc2nn(-c3ccccc3)nc2cc1Cl,-2.0,0.2,0.3,0.4,54.9*,81.2*
Cc1cc([N+](=O)[O-])ccc1-c1ccc(C2Nc3ccccc3C(=O)N2O)o1 (configuration not stated),0.9,0.3,1,0.9,-0.9,67.8*
O=C1CCN(N=Nc2cccc(Cl)c2)N1,-12.3,1,1.8,2.2*,0.3,1.8
COc1ccc(C(=O)OCc2csc(C)n2)c(O)c1,4.3,0.9,1.1,1,1.2,10.1
O=[N+]([O-])c1ccc(O)c(/C=N/Nc2ccccc2Cl)c1,-18.9,0.9,1.7,2.2*,-2.0,8.8
O=c1cc2oc3cc(O)c(O)cc3c(-c3ccccc3O)c-2cc1O,1.9,/,/,/,/,/
Cc1nc2cc(-c3ccsc3-n3c(C)ccc3C)[nH]n2c(=O)c1Cl,3.1,0.4,0.9,0.9,6.9,64.5*
COc1cc(CN2CCN(Cc3ccc([N+](=O)[O-])cc3)CC2)c([N+](=O)[O-])cc1OC,-7.2,0.7,0.8,0.4,12.1,30.1
Oc1ccc(CNc2ccccc2)c2cccnc12,-7.9,0.1,0.5,0.3,24.8,86.3*
Cn1cc([N+](=O)[O-])c(C(=O)Nc2ccc(-c3nc4ccccc4o3)cc2)n1,-15.0,/,/,/,/,/
CCOCCCNC(=S)NCCCNc1nc2ccc(C)cc2cc1C#N,-3.0,0.8,1.6,2.1*,7.4,17.1
CCOC(=O)C1CCN(c2c(NCCC(C)C)c(=O)c2=O)CC1,-7.8,/,/,/,/,/
CCOc1cc(CNc2ccc3cn[nH]c3c2)ccc1OC,-10.6,0.4,0.7,1.1,32.6,56.9*
O=C1NN(c2ccccc2)C(=O)/C1=C\c1ccc(-c2cc([N+](=O)[O-])ccc2O)o1,-12.7,0.2,0.9,0.9,14.9,79.8*
CC(=O)Nc1ccc2nc3c(=O)n(C)c(=O)n(C)c3nc2c1,-25.4,/,/,/,/,/
c1ccc(CCNc2ccccc2)cc1,/,0.9,1.1,0.9,6.9,14.6
COC(=O)CCSc1cc(NCCOC(C)=O)c([N+](=O)[O-])c2nonc12,17.1,0.8,1,0.6,16.0,24.7
CC(C)N=c1scc(-c2ccco2)n1/N=C/c1ccc(O)c(O)c1,-13.8,0.4,0.4,0.8,14.5,59.2*
NC(CO)C(=O)NNCc1ccc(O)c(O)c1O (configuration not stated),1.8,0.3,0.2,0.4,31.4,73.6*
O=c1c2ccccc2c(C=NC2CCS(=O)(=O)C2)c(O)n1-c1ccccc1 (configuration not stated),-16.6,0.9,1,0.9,5.3,14.8
CN=C(C)/C(C(=O)OC)=C(/O)c1ccc(Cl)cc1Cl,-8.5,/,/,/,/,/
N#Cc1ccccc1Cn1cc(/C=C/[N+](=O)[O-])c2ccccc21,-7.4,0.8,0.9,0.9,-2.9,19.3
CCOc1ccc(N2C(=O)CC(N(Cc3ccco3)C(C)=O)C2=O)cc1 (configuration not stated),-2.8,1.1,1,1.1,-1.2,-11.5
O=c1[nH]c2ccc(N=Cc3c(O)ccc4cc(Br)ccc34)cc2[nH]1,-2.6,0.4,0.4,0.3,7.6,55.1*
CCCCc1ccc(NC(=O)N2CCNC(=O)C2CC(=O)Nc2ccsc2C(=O)OC)cc1 (configuration not stated),-18.0,/,/,/,/,/
SMILES,Tb hexokinase,Diaphorase act,PMI activator,PMI act satM6P,G6PDH CS,Diaph inh CS
COc1ccc(C(=O)Nc2c(C(C)(C)C)nn(C)c2C(C)(C)C)cc1,9.9,/,/,/,/,/
Cc1cccn2c(=O)c3cc(C#N)c(=NC(=O)c4ccncc4)n(CCCOC(C)C)c3nc12,-18.4,0.7,1.7,2*,4.0,25.3
COc1cc(Cl)c(C)cc1NC(=S)NN,-1.0,0.9,0.8,1,-4.1,7.3
CCn1c(O)c(N=NC(=O)C(O)c2ccccc2)c2ccccc21 (configuration not stated),-41.1,/,/,/,/,/
O=C(Oc1c(CN2CCOCC2)cc(Cl)c2cccnc12)c1ccccc1F,-0.8,0.5,0.7,0.5,43.1,50.5*
NC(=S)n1[nH]c(-c2ccc([N+](=O)[O-])cc2)c(N=Nc2cccc(Cl)c2)c1=O,-5.7,0.5,0.9,1,1.8,50.8*
CC(Cc1ccccc1)NC(=S)CN1CCCC1=S (configuration not stated),-10.1,/,/,/,/,/
CCCCCc1ccc(OCCOCCn2c[n+](C)c3ccccc32)c(CCCCC)c1,10.8,2*,1.1,1.1,-3.5,-95.1
O=c1/c(=C\c2cc([N+](=O)[O-])cc([N+](=O)[O-])c2O)sc2nc3ccccc3n12,60.4*,0.5,1.7,2.4*,-3.4,50.1*
O=C(/C=C\c1ccc2c(c1)OCO2)CC1(O)C(=O)Nc2ccccc21 (configuration not stated),-54.7,/,/,/,/,/
NC(=O)c1c(/N=C/c2cccnc2)sc2c1CCCC2,-13.4,/,/,/,/,/
Brc1ccc(C2Nc3cccc4cccc(c34)N2)o1,-20.9,0.1,1,0.7,36.5,85.1*
O=C(CN1CCN(CC(=O)Nc2ccccc2Cl)CC1)Nc1ccc2c(c1)OCCO2,-5.9,0.8,1.4,2*,8.8,15.3
Cc1oc2c(c1C(=O)O)C(=O)c1ccccc1C2=O,-4.0,0.9,1.6,1.1,43.5,6.7
Cc1cc(C)n(-c2nnc3c4ccccc4n(C)c3n2)n1,-31.7,/,/,/,/,/
O=[N+]([O-])c1c(NCCCO)cc(SCc2ccco2)c2nonc12,-4.3,0.3,0.8,0.6,14.9,65.7*
O=C(c1ccco1)N1CCCN(Cc2nc(Cc3ccccc3)no2)CC1,6.9,1,1,1.1,-0.8,-1.5
O=[N+]([O-])c1cc(CN2CCN(c3ccccc3)CC2)c(O)c2ncccc12,-4.4,0.9,1,0.6,62.2*,9.6
N#CC1=C(N)N(c2ccc(F)cc2)C2=C(C1c1ccc(O)cc1)S(=O)(=O)CC2 (configuration not stated),4.0,0.6,1.2,0.9,19.2,39.7
COc1cc(/C=N/NC(=O)CSc2n[nH]c(=O)[nH]c2=O)cc(OC)c1O,-16.2,0.9,0.9,0.8,7.2,9.3
CC(O)CC(C(=O)NNc1ccccc1)C(=O)NNc1ccccc1 (configuration not stated),1.2,0.9,1.7,2.5*,2.7,13.2
COc1ccc(-c2cn3c(C)c(C(=O)Nc4cccc(C)n4)sc3n2)cc1,-23.7,1,1.7,2*,-1.1,1.4
CC1CCCN(C(=S)SCC(=O)c2cc(Br)cc(Br)c2O)C1 (configuration not stated),2.8,0.4,0.3,0.5,22.7,61.5*
CCN(CC)CCCNC(=S)N(Cc1cccnc1)Cc1cc2cc(C)ccc2[nH]c1=O,-16.2,/,/,/,/,/
Oc1ccccc1C1Nc2cccc3cccc(c23)N1,-18.0,0.7,0.9,0.6,19.3,34.3
CC(=O)OCCNc1cc(SCc2ccco2)c2nonc2c1[N+](=O)[O-],-14.7,0.2,0.7,0.5,12.5,76.9*

# Screens (PubChem BioAssay)
